Results taken from ChEMBL document CHEMBL4014332, “Multitargeted Imidazoles: Potential Therapeutic Leads for Alzheimer's and Other Neurodegenerative Diseases” (J Med Chem, 2017).

Columns and labels:
Rattus norvegicus [1] = species: Rattus norvegicus; experiment: Inhibition of 5-LOX-mediated LTB4 production in arachidonic acid-stimulated RBL1 cells at 10 uM preincubated for 2 hrs followed by A23187 induction for 15 mins by LC/MS/MS analysis relative to control
Summary of the method: (§1)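 RBL-1 cells grown in RPMI/10% FBS, plated 9 × 10⁵ cells/well, held 2 h at 37 °C, then given compound for 2 h (screen at 10 μM, then concentration–response in triplicate). Stimulation was 12 μM A23187 for 15 min. Supernatants were extracted with MeOH/0.01% BHT and LTB₄ quantified by UPLC-MS/MS in negative ion mode.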

Cyclooxygenase = molecular target: T1, Cyclooxygenase (Rattus norvegicus, UniProt P35355+Q63921); experiment: Inhibition of COX-mediated PGD2/PGE2 production in arachidonic acid-stimulated RBL1 cells preincubated for 2 hrs followed by A23187 induction for 15 mins by LC/MS/MS analysis
T1 sequence (P35355 whole entry): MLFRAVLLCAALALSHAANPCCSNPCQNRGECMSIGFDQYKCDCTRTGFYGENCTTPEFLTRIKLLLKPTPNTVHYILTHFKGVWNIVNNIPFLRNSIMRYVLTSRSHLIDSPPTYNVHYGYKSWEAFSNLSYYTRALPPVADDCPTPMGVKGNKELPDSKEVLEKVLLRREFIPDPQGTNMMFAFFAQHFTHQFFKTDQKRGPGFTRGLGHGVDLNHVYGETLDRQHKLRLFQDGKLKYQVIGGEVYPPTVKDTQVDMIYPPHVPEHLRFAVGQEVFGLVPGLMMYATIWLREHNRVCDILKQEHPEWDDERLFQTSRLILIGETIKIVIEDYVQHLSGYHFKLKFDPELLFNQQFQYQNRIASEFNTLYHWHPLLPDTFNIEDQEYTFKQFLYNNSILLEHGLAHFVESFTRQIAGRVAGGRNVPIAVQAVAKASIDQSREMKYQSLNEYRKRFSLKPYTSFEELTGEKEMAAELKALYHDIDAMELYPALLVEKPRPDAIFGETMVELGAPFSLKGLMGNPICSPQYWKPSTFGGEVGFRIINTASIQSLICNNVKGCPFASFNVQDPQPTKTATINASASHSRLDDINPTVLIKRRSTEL
T1 sequence (Q63921 whole entry): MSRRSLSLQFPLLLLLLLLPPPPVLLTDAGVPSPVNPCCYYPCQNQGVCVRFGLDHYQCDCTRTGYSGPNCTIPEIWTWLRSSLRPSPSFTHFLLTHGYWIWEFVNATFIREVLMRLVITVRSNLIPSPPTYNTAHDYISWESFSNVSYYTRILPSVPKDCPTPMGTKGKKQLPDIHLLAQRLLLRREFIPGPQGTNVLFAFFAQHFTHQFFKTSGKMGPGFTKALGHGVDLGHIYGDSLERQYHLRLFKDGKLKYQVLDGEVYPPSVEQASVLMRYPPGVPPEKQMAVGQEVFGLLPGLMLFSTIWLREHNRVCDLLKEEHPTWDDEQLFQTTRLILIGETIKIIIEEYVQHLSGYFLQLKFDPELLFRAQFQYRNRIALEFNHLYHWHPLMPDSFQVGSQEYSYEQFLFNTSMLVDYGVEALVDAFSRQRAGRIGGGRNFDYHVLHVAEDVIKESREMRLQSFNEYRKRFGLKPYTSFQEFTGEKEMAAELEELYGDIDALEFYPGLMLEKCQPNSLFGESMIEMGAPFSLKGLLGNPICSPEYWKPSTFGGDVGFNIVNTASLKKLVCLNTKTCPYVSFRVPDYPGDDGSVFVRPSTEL
Summary of the method: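 RBL-1 cells in RPMI/10% FBS, 9 × 10⁵ cells/well, held 2 h, then exposed to compound for 2 h at multiple concentrations in triplicate. Stimulation was 12 μM A23187 for 15 min. Eicosanoids were extracted with MeOH/0.01% BHT, and PGD₂ plus PGE₂ measured by UPLC-MS/MS (negative ion, 351 > 315).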

[2] = Ratio of drug level in brain to plasma in mouse at 5 mg/kg, ip administered as single dose; type: ADME, organism-based; settings: read-out: BPR
Summary of the method: (§2)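 Groups of three CD-1 or B6SJL mice, 2–5 months old, sexes not mixed, received a single 5 mg/kg i.p. dose in DMSO. Compound was quantified in plasma and brain homogenate at a single time point, and the brain/plasma ratio was derived from these. Values are mean ± SD.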

[3] = Plasma concentration in mouse at 5 mg/kg, ip administered as single dose after 1 hr by LC-MS/MS method; type: ADME, organism-based; summary of the method: as §2
[4] = Change in total alpha-tubulin levels in human QBI293 cells at 1 uM after 4 hrs by ELISA relative to control; settings: qbi293, 4 h
[5] = Inhibition of 5-LOX-mediated LTB4 production in arachidonic acid-stimulated RBL1 cells preincubated for 2 hrs followed by A23187 induction for 15 mins by LC/MS/MS analysis; settings: Rattus norvegicus, RBL-1; summary of the method: as §1
[6] = Drug uptake in mouse brain at 5 mg/kg, ip administered as single dose after 1 hr by LC-MS/MS method; type: ADME, organism-based; settings: read-out: Drug uptake; summary of the method: as §2
[7] = Plasma concentration in mouse at 2 mg/kg, ip administered as cassette dosing after 1 hr by LC-MS/MS method; type: ADME, organism-based
Summary of the method: (§3)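 Groups of three 2–5-month-old CD-1 or B6SJL mice, sexes kept separate, were cassette-dosed i.p. in DMSO at 2 mg/kg with two or three compounds given together. Plasma and brain homogenate levels were measured at a single time point and scaled proportionally up to 5 mg/kg. The brain/plasma ratio was derived from these, reported as mean ± SD.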

[8] = Drug uptake in mouse brain at 2 mg/kg, ip administered as cassette dosing after 1 hr by LC-MS/MS method; type: ADME, organism-based; settings: read-out: Drug uptake; summary of the method: as §3
[9] = Ratio of drug level in brain to plasma in mouse at 2 mg/kg, ip administered as cassette dosing; type: ADME, organism-based; settings: read-out: BPR; summary of the method: as §3
[10] = Change in total alpha-tubulin levels in human QBI293 cells at 10 uM after 4 hrs by ELISA relative to control; type: cell-based; settings: qbi293, 4 h
Summary of the method: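 QBI-293 cells grown in DMEM/10% FBS at 37 °C, 5% CO2, plated 6 × 10⁵ cells/well, left overnight, then given vehicle or compound (1 and 10 μM) for 4 h. Cells were lysed in RIPA with protease inhibitors, 1 mM PMSF and 1 μM TSA, then spun at 100000g for 30 min. Total α-tubulin was measured by ELISA, normalized by BCA protein, expressed as fold change vs DMSO, triplicate, two-tailed unpaired t test.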

Homo sapiens = species: Homo sapiens; experiment: Induction of microtubule stabilization in human QBI293 cells assessed as increase in acetylated tubulin levels at 1 uM after 4 hrs by ELISA relative to control; type: cell-based
Summary of the method: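 QBI-293 cells grown in DMEM/10% FBS at 37 °C, 5% CO2, plated 6 × 10⁵ cells/well overnight, then treated with vehicle or compound (1 and 10 μM) for 4 h. Lysis was in RIPA with protease inhibitors, 1 mM PMSF and 1 μM TSA, followed by 100000g spin for 30 min. Acetylated α-tubulin was measured by ELISA on BCA-quantified supernatant, reported as fold change vs DMSO, at least triplicate, t test.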

Rattus norvegicus [11] = species: Rattus norvegicus; settings: at 10 nM
[12] = molecular target: Cyclooxygenase (Rattus norvegicus) (UniProt P35355+Q63921); settings: at 10 nM

SMILES | inhibition (Rattus norvegicus [1]) | IC50 (Cyclooxygenase) | Kp [2] | concentration at 1 h [3] | Activity [4] | IC50 [5] | concentration at 1 h [6] | concentration at 1 h [7] | concentration at 1 h [8] | Kp [9] | fold change (FC) [10] | FC [4] | fold change (FC) (Homo sapiens) | inhibition (Rattus norvegicus [11]) | inhibition [12]
Fc1ccc(Cl)c(F)c1-c1c(Cl)ncn1-c1ccc(Cl)cc1 | 63% | 2.2 µM | 2.1 | 190 nM | Non-Toxic | 9.5 µM | 400 nM | – | – | – | – | – | – | – | –
COc1ccc(-n2c(-c3c(F)cc(F)cc3F)cnc2Cl)cc1 | 75% | 9.8 µM | – | – | Non-Toxic | 20.8 µM | – | 210 nM | 210 nM | 0.9 | – | – | – | – | –
Fc1ccc(F)c(-c2c(Cl)ncn2-c2ccc(Cl)cc2)c1F | 69% | 2.9 µM | 2.8 | 300 nM | Non-Toxic | 2.4 µM | 700 nM | – | – | – | – | – | – | – | –
Cc1ncn(-c2ccc(Cl)cc2)c1-c1c(F)ccc(F)c1F | 74% | 4.7 µM | – | – | – | 23.7 µM | – | 200 nM | 400 nM | 1.9 | 1.2 | – | – | – | –
COc1cc(F)c(-c2c(Cl)nc(C)n2-c2ccc(Cl)cc2)c(F)c1 | 88% | – | – | – | – | – | – | – | – | – | 0.6 | 0.3 | 7.1 | – | –
Cc1cc(F)c(-c2c(Cl)ncn2-c2ccc(Cl)cc2)c(F)c1 | 75% | 1.8 µM | – | – | Non-Toxic | 11.7 µM | – | 110 nM | 300 nM | 2.5 | – | – | – | – | –
Cc1ncn(-c2ccc(Cl)cc2)c1-c1c(F)ccc(Cl)c1F | 71% | 12.1 µM | – | – | Non-Toxic | 13.4 µM | – | 500 nM | 600 nM | 1.4 | – | – | – | – | –
COc1ccc(F)c(-c2c(Cl)nc(Cl)n2-c2ccc(Cl)cc2)c1F | 88% | – | – | – | – | – | – | – | – | – | 0.9 | 0.4 | 5.1 | – | –
COc1cc(F)c(-c2c(Cl)nc(Cl)n2-c2ccc(Cl)cc2)c(F)c1 | 38% | – | – | – | – | – | – | – | – | – | 0.6 | 0.3 | 3.3 | – | –
Fc1cccc(F)c1-c1cnc(Cl)n1-c1ccc(Cl)cc1 | 92% | 15 µM | 1.9 | 480 nM | Non-Toxic | 10.7 µM | 900 nM | – | – | – | – | – | – | – | –
C[C@H](Nc1c(-c2c(F)cc(OCCCN(C)C)cc2F)c(Cl)nc2ncnn12)C(F)(F)F | – | – | – | – | – | – | – | – | – | – | 0.7 | 0.4 | 6 | – | –
Fc1cc(-n2cnc(Cl)c2-c2c(F)ccc(F)c2F)ccc1Cl | 66% | 4.6 µM | 3 | 240 nM | Non-Toxic | 6 µM | 700 nM | – | – | – | – | – | – | – | –
CC(C)c1ccc2c(c1)c(SC(C)(C)C)c(CC(C)(C)C(=O)O)n2Cc1ccc(Cl)cc1 | – | – | – | – | – | – | – | – | – | – | – | – | – | 70% | < 10%
Cc1nc(C)n(-c2ccc(Cl)cc2)c1-c1c(F)cccc1F | 40% | – | – | – | – | – | – | – | – | – | 1.2 | – | – | – | –
Fc1cccc(F)c1-c1c(Cl)ncn1-c1ccc(Cl)cc1 | 76% | 2.4 µM | – | – | Non-Toxic | 13.8 µM | – | 400 nM | 700 nM | 1.9 | – | – | – | – | –
Fc1ccc(F)c(-c2cnc(Cl)n2-c2ccc(Cl)cc2)c1 | 96% | 2.2 µM | – | – | Non-Toxic | 2.5 µM | – | 60 nM | 200 nM | 3.3 | – | – | – | – | –
Cc1ccc(F)c(-c2cnc(Cl)n2-c2ccc(Cl)cc2)c1F | 69% | – | – | – | – | – | – | – | – | – | 0.8 | 0.9 | – | – | –
Clc1ccc(-n2cnc(Cl)c2-c2ccccc2)cc1 | 71% | 1 µM | – | – | Non-Toxic | 12.5 µM | – | 80 nM | 200 nM | 2.4 | – | – | – | – | –
Cc1nc(Cl)c(-c2c(F)ccc(F)c2F)n1-c1ccc(Cl)c(F)c1 | 75% | – | – | – | – | – | – | – | – | – | 0.8 | 0.7 | 3.9 | – | –
Fc1ccc(Br)c(F)c1-c1c(Cl)ncn1-c1ccc(Cl)cc1 | 78% | 6.5 µM | 0.9 | 260 nM | Non-Toxic | 7.8 µM | 240 nM | – | – | – | – | – | – | – | –
Fc1cccc(F)c1-c1cncn1-c1ccc(Cl)cc1 | 46% | – | – | – | – | – | – | – | – | – | 1.2 | – | – | – | –
